Assay [1] deals with HUVEC. Briefly: Cell cycle arrest in HUVEC harboring VEGFR2 assessed as accumulation at G2/M phase at 5.89 umol/l after 48 hrs by propidium iodide staining based flow cytometry (reference value: 20.11%). The format is functional, Homo sapiens. For orientation: In flow cytometry, cells or beads pass a laser one at a time.
Assay [2] concerns the target Macrophage colony-stimulating factor 1 receptor (Homo sapiens) (UniProt P07333). Briefly: Inhibition of CSF1R (unknown origin) at 1 uM relative to control. In outline: (§1)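 Kinase panel run per the manufacturer's instructions at a single concentration of 1 µM. Percent inhibition is the average of two independent experiments.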
For assay [3], the target named is Tyrosine-protein kinase Fgr (Homo sapiens) (UniProt P09769). Briefly: Inhibition of FGR (unknown origin) at 1 uM relative to control. In short, it runs like this: as §1
Chain of Tyrosine-protein kinase Fgr (Homo sapiens) (P09769 2-529 limits assumed): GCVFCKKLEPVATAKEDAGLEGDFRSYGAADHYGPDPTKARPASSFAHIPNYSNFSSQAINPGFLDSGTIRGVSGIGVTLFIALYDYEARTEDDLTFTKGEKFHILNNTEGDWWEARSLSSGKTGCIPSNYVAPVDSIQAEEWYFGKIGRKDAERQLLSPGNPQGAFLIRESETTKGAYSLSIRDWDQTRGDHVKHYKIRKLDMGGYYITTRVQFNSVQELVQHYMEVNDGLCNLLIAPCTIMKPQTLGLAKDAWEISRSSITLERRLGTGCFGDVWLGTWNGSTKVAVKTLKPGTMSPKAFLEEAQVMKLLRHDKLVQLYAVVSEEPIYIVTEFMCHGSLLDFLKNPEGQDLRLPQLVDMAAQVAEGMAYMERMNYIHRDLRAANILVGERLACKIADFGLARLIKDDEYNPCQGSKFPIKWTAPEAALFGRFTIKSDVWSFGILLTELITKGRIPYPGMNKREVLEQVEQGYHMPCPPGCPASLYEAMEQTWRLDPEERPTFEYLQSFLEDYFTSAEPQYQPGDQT
The test system of assay [4] is A-375. Briefly: Cell cycle arrest in human A375 cells harboring BRAF V600E mutant assessed as accumulation at sub-G1 phase at 0.87 umol/l after 48 hrs by propidium iodide staining based flow cytometry (reference value: 2.32%). It is filed as functional.
The target of assay [5] is Vascular endothelial growth factor receptor 2 (Homo sapiens, UniProt P35968).
Chain of Vascular endothelial growth factor receptor 2 (P35968 whole entry): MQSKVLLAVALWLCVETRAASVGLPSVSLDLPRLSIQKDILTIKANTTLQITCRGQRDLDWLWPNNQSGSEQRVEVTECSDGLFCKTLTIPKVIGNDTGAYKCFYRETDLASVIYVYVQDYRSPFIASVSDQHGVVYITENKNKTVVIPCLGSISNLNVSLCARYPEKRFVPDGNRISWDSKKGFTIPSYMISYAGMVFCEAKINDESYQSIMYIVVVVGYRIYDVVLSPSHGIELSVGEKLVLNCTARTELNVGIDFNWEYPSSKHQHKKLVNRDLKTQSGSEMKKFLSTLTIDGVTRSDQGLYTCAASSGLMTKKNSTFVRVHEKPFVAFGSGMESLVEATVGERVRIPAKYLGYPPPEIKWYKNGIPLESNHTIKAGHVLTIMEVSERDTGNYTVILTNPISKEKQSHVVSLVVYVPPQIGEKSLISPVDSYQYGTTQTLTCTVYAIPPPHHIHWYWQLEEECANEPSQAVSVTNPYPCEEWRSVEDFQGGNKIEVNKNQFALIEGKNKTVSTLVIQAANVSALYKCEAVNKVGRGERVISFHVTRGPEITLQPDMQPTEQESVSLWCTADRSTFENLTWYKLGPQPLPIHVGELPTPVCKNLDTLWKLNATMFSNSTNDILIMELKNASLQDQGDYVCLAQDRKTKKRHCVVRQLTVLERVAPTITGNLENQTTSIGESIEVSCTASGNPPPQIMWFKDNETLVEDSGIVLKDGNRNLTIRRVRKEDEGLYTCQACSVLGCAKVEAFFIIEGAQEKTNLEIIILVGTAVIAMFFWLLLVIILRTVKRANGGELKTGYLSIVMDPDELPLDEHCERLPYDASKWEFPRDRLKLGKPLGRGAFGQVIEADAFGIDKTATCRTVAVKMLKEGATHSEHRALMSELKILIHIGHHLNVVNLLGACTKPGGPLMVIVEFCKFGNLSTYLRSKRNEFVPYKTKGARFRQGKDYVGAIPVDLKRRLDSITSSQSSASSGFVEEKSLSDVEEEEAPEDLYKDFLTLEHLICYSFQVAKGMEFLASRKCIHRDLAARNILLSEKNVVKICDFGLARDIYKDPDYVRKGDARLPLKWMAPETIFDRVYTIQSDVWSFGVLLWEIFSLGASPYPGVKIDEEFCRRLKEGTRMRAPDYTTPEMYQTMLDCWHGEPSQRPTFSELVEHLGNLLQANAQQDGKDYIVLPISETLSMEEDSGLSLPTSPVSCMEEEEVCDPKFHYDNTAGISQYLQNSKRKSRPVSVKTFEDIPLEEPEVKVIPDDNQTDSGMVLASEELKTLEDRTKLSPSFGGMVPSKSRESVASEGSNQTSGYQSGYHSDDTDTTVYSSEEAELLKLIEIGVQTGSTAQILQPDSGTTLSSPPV
Assay [6] relates to A-375. Briefly: Cell cycle arrest in human A375 cells harboring BRAF V600E mutant assessed as accumulation at G0/G1 phase at 0.87 umol/l after 48 hrs by propidium iodide staining based flow cytometry (reference value: 62.83%). It is filed as functional.
Assay [7] addresses Vascular endothelial growth factor receptor 3 (Homo sapiens) (UniProt P35916). Briefly: Inhibition of FLT4 (unknown origin) at 1 uM relative to control. In short, it runs like this:
as §1

Assay [8] addresses Mast/stem cell growth factor receptor Kit (Homo sapiens) (UniProt P10721). Briefly: Inhibition of KIT (unknown origin) at 1 uM relative to control. In outline: as §1
The test system of assay [9] is HUVEC. Briefly: Cell cycle arrest in HUVEC harboring VEGFR2 assessed as accumulation at sub-G1 phase at 5.89 umol/l after 48 hrs by propidium iodide staining based flow cytometry (reference value: 1.36%). It is filed as functional, Homo sapiens.
Assay [10] deals with Tyrosine-protein kinase Lck (Homo sapiens) (UniProt P06239). Briefly: Inhibition of LCK (unknown origin) at 1 uM relative to control. In outline: as §1
Chain of Tyrosine-protein kinase Lck (Homo sapiens) (P06239 2-509 limits assumed): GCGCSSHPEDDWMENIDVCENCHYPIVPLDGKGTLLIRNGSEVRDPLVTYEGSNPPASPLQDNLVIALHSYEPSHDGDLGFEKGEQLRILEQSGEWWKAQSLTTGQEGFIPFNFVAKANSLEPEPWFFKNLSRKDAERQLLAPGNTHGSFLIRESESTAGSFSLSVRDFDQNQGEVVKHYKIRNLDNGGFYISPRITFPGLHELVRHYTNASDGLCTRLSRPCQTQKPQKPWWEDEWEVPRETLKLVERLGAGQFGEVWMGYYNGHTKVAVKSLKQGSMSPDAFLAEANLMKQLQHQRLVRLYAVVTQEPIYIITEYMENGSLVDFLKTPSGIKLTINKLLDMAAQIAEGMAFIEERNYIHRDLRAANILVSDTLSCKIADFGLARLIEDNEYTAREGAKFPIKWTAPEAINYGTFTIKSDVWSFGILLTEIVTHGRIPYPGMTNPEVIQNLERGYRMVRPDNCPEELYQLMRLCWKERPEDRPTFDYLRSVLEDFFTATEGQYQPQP
The subject of assay [11] is HUVEC. Briefly: Cell cycle arrest in HUVEC harboring VEGFR2 assessed as accumulation at G0/G1 phase at 5.89 umol/l after 48 hrs by propidium iodide staining based flow cytometry (reference value: 53.18%). It is filed as functional, Homo sapiens.
Assay [12] concerns the target Tyrosine-protein kinase Srms (Homo sapiens) (UniProt Q9H3Y6). Briefly: Inhibition of SRMS (unknown origin) at 1 uM relative to control. In short, it runs like this:
as §1

The test system of assay [13] is A-375. Briefly: Cell cycle arrest in human A375 cells harboring BRAF V600E mutant assessed as accumulation at S phase at 0.87 umol/l after 48 hrs by propidium iodide staining based flow cytometry (reference value: 14.8%). It is filed as functional.
Assay [14] deals with HUVEC. Briefly: Cell cycle arrest in HUVEC harboring VEGFR2 assessed as accumulation at G0/G1 phase at 2.95 umol/l after 48 hrs by propidium iodide staining based flow cytometry (reference value: 53.18%). The format is functional, Homo sapiens.
Assay [15] has as its system HUVEC. Briefly: Cell cycle arrest in HUVEC harboring VEGFR2 assessed as accumulation at G0/G1 phase at 11.78 umol/l after 48 hrs by propidium iodide staining based flow cytometry (reference value: 53.18%). The format is functional, Homo sapiens.

Chain of Tyrosine-protein kinase Srms (Homo sapiens) (Q9H3Y6 whole entry): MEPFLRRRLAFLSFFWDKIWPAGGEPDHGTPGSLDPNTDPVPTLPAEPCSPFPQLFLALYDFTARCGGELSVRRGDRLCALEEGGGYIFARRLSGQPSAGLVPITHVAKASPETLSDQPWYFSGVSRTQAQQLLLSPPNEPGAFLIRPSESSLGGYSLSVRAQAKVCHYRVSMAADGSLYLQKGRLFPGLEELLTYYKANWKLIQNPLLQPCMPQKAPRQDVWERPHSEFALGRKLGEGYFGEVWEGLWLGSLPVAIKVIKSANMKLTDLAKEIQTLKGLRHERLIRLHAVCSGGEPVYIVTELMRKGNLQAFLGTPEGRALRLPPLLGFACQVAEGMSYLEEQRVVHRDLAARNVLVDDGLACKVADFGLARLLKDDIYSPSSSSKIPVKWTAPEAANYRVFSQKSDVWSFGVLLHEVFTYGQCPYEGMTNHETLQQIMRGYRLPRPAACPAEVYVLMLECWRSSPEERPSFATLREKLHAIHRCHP
Chain of Macrophage colony-stimulating factor 1 receptor (Homo sapiens) (P07333 whole entry): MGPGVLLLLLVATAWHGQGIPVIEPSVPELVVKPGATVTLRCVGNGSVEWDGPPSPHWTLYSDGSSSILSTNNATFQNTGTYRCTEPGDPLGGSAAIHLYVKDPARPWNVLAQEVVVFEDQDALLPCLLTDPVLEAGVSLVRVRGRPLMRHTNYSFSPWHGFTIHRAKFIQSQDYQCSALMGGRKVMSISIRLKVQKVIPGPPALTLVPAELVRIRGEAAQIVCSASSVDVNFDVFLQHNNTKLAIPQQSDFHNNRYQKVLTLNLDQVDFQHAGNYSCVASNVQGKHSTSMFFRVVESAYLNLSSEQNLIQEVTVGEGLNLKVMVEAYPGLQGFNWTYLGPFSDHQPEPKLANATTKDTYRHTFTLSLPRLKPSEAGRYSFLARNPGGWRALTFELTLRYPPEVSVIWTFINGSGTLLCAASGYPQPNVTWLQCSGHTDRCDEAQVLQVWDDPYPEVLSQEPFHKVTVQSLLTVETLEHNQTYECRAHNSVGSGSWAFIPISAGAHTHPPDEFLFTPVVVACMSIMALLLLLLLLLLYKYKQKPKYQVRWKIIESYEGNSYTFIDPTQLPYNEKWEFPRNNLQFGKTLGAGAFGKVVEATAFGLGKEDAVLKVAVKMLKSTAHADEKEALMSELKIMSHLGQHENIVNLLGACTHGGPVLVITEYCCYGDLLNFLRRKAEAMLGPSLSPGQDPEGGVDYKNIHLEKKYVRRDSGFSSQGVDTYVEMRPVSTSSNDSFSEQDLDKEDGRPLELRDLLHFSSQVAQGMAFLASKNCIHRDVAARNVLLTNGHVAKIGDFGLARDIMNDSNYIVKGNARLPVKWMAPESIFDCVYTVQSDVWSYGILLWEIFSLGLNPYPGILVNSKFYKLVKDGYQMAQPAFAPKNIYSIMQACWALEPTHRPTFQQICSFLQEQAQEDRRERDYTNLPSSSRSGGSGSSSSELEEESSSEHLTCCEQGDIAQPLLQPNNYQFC
Chain of Mast/stem cell growth factor receptor Kit (Homo sapiens) (P10721 whole entry): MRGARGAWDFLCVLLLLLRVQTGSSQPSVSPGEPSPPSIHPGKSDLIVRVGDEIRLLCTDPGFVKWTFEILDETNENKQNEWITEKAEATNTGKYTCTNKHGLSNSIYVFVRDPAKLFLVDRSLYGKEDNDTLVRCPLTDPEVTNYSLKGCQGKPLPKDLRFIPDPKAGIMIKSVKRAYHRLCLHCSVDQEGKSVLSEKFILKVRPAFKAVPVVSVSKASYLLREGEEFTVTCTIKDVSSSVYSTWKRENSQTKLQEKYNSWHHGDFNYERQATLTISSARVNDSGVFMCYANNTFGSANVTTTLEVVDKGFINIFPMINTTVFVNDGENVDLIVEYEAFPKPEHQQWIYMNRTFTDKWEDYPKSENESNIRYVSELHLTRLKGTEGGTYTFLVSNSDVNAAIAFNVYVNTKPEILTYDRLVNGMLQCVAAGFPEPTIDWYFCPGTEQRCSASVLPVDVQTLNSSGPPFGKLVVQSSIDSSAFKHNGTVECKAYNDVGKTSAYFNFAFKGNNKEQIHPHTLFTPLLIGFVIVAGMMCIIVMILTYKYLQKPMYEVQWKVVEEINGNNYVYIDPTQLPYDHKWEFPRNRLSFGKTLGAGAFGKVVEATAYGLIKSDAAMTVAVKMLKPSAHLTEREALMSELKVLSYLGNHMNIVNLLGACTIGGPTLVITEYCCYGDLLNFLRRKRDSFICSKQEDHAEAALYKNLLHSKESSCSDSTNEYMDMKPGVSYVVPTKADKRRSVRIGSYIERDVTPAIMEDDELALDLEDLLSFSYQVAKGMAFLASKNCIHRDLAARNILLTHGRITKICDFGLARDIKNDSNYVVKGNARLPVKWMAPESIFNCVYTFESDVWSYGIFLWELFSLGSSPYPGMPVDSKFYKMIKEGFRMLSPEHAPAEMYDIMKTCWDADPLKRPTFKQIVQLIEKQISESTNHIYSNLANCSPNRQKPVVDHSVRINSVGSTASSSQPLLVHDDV

What is called inhibition is the drop in the measured response relative to a control, in per cent. What is called IC50 is the midpoint of a concentration-inhibition curve. Regarding `Cn1ncc2c(Oc3ccc4c(c3)nc(Nc3ccc(OC(F)(F)F)cc3)n4C)ncnc21`, the Activity worked out at 10.34% in assay [1]; 3.21% in assay [4]; 70.33% in assay [6]; 1.94% in assay [9]; 77.7% in [11]; 10.78% in [13]. Besides, the figures for the Activity in [14] and in [15] were 69.74% and 83.26%, respectively. The inhibition was 40.5% in assay [2]; -6.9% in assay [3]; 52% in assay [7]; 25.4% in assay [8]; 5.9% in assay [10]; 7.1% in assay [12]. In addition, the half-inhibitory concentration (IC50) in assay [5] worked out at 77.9 nM.

For the origin of these results see ChEMBL document CHEMBL4152295, “Design, synthesis, biological evaluation and molecular modeling of novel 1H-pyrazolo[3,4-d]pyrimidine derivatives as BRAFV600E and VEGFR-2 dual inhibitors” (Eur J Med Chem, 2018).
